Measurements: ChEMBL document CHEMBL1138512, “A class of 2,4-bisanilinopyrimidine Aurora A inhibitors with unusually high selectivity against Aurora B” (J Med Chem, 2009)
Values belong to the compound of their own block, whether it stands above or below them.

What was measured:
Aurora kinase A [1] = biological target: T1, Aurora kinase A (Homo sapiens, UniProt O14965); experiment: Inhibition of N-terminal flag-tagged Aurora A expressed in Escherichia coli BL21-DE3 by ELISA
T1 sequence (O14965 whole entry): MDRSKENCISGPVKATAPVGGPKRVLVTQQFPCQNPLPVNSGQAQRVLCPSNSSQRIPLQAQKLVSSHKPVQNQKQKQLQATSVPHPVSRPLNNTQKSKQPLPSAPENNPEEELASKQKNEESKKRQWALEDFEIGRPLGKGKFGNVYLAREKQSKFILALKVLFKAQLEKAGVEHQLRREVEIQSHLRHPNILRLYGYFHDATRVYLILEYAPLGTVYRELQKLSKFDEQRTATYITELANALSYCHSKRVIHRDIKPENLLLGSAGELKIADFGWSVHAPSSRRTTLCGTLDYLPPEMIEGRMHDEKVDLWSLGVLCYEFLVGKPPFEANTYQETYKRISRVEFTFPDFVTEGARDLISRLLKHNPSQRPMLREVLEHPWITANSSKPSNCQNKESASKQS

HT-29 = experiment: Antiproliferative activity against human HT-29 cells after 4 days by celltiter assay; type: functional, cell-based; details: HT-29, 96 h
HCT-116 = experiment: Antiproliferative activity against human HCT116 cells after 4 days by celltiter assay; type: functional, cell-based; details: HCT-116, 96 h
Aurora kinase B [2] = biological target: T2, Aurora kinase B (Homo sapiens, UniProt Q96GD4); experiment: Inhibition of Aurora B in human HCT116 cells assessed as complete loss of phospho-histone H3 staining by immunofluorescence assay
T2 sequence (Q96GD4 whole entry): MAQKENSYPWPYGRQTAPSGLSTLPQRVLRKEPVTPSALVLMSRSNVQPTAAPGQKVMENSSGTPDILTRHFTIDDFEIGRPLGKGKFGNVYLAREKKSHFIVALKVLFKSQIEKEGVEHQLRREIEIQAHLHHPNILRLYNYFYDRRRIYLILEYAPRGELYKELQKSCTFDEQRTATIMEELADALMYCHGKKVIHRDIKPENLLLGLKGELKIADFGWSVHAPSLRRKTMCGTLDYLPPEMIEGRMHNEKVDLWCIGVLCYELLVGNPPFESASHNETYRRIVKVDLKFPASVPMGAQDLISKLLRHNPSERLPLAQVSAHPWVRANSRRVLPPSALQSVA

Aurora kinase B [3] = biological target: T2, Aurora kinase B; experiment: Inhibition of N-terminal flag-tagged Aurora B expressed in Escherichia coli BL21-DE3 by ELISA
Aurora kinase B [4] = biological target: T2, Aurora kinase B; experiment: Inhibition of Aurora B in human HT29 cells assessed as complete loss of phospho-histone H3 staining by immunofluorescence assay; type: cell-based, HT-29
Summary of the method: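 Immunofluorescence for phospho-S10 histone H3 in HCT116 or HT29 cells, scored visually. Value taken as the lowest inhibitor concentration giving complete loss of staining, so it lies above the IC50. Units µM.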

[5] = biological target: Receptor-type tyrosine-protein kinase FLT3 (Homo sapiens) (UniProt P36888); experiment: Inhibition of human Flt3 at 1 uM assessed as residual enzyme activity
[6] = biological target: Dual specificity mitogen-activated protein kinase kinase 1 (Homo sapiens) (UniProt Q02750); experiment: Inhibition of human MEK1 at 1 uM assessed as residual enzyme activity
[7] = biological target: Tyrosine-protein kinase ABL2 (Mus musculus) (UniProt Q4JIM5); experiment: Inhibition of mouse ARG at 1 uM assessed as residual enzyme activity
Aurora kinase A [8] = biological target: T1, Aurora kinase A; experiment: Inhibition of Aurora A in human HCT116 cells assessed as complete loss of phospho-Aurora A staining in centrosomes by immunofluorescence assay; type: cell-based, HCT-116
[9] = biological target: BDNF/NT-3 growth factors receptor (Homo sapiens) (UniProt Q16620); experiment: Inhibition of human TrkB at 1 uM assessed as residual enzyme activity
BDNF/NT-3 growth factors receptor (Homo sapiens), sequence (Q16620 32-822 limits assumed): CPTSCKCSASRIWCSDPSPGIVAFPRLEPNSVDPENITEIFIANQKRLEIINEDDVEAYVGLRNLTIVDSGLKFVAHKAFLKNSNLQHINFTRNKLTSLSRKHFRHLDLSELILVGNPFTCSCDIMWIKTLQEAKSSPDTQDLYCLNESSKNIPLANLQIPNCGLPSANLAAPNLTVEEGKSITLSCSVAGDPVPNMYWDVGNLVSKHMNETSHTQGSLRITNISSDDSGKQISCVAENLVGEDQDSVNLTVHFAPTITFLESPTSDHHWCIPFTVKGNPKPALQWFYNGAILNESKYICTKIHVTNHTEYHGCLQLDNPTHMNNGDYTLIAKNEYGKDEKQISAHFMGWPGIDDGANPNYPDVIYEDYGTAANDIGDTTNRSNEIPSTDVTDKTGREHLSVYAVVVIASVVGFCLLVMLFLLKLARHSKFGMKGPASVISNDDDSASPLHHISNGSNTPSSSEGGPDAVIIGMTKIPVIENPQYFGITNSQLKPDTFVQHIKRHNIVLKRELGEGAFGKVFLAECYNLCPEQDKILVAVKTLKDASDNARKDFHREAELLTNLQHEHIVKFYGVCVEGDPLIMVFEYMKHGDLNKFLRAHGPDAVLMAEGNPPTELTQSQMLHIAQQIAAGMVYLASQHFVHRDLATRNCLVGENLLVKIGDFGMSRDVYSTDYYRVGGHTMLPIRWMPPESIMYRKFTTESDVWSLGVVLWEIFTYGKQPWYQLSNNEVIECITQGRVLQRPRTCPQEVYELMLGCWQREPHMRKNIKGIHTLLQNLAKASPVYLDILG

[10] = biological target: Fibroblast growth factor receptor 3 (Homo sapiens) (UniProt P22607); experiment: Inhibition of human FGFR3 at 1 uM assessed as residual enzyme activity
[11] = biological target: RAC-beta serine/threonine-protein kinase (Homo sapiens) (UniProt P31751); experiment: Inhibition of human PKBbeta at 1 uM assessed as residual enzyme activity
[12] = biological target: Proto-oncogene tyrosine-protein kinase receptor Ret (Homo sapiens) (UniProt P07949); experiment: Inhibition of human Ret at 1 uM assessed as residual enzyme activity
[13] = biological target: Insulin receptor (Homo sapiens) (UniProt P06213); experiment: Inhibition of human insulin receptor at 1 uM assessed as residual enzyme activity
Insulin receptor (Homo sapiens), sequence (P06213 28-758 limits assumed): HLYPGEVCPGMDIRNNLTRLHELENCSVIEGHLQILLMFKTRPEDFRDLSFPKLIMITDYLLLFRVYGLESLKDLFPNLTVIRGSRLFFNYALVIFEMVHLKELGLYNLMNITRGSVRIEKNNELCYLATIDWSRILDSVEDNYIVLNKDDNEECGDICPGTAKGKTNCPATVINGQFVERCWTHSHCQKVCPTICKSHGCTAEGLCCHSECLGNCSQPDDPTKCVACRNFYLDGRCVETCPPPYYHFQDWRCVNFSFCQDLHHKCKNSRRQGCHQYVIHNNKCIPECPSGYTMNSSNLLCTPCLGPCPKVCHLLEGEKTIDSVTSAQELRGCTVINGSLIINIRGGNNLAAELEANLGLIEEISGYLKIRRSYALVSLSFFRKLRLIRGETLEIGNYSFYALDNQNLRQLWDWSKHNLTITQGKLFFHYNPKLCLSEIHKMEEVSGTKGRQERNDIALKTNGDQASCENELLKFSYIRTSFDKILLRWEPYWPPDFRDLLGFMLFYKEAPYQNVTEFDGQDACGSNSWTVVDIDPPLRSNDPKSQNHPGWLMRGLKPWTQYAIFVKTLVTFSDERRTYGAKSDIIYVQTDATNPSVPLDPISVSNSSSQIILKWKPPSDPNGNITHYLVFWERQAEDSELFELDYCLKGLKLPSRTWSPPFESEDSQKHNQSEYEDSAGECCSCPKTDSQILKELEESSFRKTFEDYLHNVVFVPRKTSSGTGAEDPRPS
Insulin receptor (Homo sapiens), sequence (P06213 763-1382 limits assumed): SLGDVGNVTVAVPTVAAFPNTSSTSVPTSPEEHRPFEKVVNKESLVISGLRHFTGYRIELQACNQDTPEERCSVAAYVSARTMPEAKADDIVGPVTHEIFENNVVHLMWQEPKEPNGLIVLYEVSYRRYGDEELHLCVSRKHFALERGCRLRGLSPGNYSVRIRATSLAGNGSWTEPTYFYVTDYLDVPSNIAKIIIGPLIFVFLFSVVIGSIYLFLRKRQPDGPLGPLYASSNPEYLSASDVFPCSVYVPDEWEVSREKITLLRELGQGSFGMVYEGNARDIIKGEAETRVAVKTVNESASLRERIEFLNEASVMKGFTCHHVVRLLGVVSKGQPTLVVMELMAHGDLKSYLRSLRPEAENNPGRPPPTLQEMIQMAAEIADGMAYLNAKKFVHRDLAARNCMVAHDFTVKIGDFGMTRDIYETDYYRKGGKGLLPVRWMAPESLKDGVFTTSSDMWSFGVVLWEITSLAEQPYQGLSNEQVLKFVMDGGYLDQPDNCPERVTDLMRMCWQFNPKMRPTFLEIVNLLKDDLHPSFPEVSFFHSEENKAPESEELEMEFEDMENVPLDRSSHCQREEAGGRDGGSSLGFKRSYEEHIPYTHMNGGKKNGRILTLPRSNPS

[14] = biological target: Tyrosine-protein kinase receptor UFO (Homo sapiens) (UniProt P30530); experiment: Inhibition of human Axl at 1 uM assessed as residual enzyme activity
Tyrosine-protein kinase receptor UFO (Homo sapiens), sequence (P30530 whole entry): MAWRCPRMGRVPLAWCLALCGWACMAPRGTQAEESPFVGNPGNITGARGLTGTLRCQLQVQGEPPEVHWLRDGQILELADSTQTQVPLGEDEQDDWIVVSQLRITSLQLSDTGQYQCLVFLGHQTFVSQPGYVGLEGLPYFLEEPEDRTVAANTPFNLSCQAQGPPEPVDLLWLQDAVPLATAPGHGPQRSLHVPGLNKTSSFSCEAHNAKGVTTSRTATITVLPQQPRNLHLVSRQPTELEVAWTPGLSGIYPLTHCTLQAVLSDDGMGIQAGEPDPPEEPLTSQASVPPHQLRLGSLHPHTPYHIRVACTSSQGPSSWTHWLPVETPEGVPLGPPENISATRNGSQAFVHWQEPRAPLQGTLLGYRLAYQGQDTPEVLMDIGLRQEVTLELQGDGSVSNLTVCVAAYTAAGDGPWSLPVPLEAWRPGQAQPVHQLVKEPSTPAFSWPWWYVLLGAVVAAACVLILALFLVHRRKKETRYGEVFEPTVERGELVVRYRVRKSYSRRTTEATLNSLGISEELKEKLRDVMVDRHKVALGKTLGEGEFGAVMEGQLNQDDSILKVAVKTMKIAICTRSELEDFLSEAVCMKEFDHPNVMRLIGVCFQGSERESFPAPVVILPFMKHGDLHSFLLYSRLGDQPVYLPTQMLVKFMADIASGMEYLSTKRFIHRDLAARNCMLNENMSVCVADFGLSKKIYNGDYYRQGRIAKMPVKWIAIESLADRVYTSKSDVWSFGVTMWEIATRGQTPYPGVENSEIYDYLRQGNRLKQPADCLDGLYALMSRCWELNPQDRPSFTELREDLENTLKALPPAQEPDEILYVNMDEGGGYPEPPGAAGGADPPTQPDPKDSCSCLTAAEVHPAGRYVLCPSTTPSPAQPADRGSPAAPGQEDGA

[15] = biological target: Platelet-derived growth factor receptor beta (Homo sapiens) (UniProt P09619); experiment: Inhibition of human PDGFRbeta at 1 uM assessed as residual enzyme activity
[16] = biological target: Cyclin-dependent kinase 1/cyclin B1 (Homo sapiens) (UniProt P06493+P14635); experiment: Inhibition of human CDK1/cyclin B at 1 uM assessed as residual enzyme activity
[17] = biological target: Epidermal growth factor receptor (Homo sapiens) (UniProt P00533); experiment: Inhibition of human EGFR at 1 uM assessed as residual enzyme activity
[18] = biological target: Hepatocyte growth factor receptor (Homo sapiens) (UniProt P08581); experiment: Inhibition of human Met at 1 uM assessed as residual enzyme activity
[19] = biological target: Mitogen-activated protein kinase 8 (Homo sapiens) (UniProt P45983); experiment: Inhibition of human JNK1alpha1 at 1 uM assessed as residual enzyme activity
[20] = biological target: Tyrosine-protein kinase CSK (Homo sapiens) (UniProt P41240); experiment: Inhibition of human CSK at 1 uM assessed as residual enzyme activity
Tyrosine-protein kinase CSK (Homo sapiens), sequence (P41240 2-450 limits assumed): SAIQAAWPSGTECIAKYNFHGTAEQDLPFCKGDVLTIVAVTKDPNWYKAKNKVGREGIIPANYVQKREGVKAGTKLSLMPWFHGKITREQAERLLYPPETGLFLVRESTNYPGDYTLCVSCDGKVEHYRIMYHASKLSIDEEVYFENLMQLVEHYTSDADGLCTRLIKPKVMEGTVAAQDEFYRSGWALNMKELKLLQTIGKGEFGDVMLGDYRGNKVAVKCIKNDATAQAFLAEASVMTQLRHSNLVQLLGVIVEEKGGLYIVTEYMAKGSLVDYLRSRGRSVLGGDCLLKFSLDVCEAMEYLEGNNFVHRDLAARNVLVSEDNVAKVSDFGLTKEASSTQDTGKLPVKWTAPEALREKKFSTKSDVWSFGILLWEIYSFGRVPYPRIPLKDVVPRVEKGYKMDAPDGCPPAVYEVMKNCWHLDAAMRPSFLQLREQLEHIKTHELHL

[21] = biological target: Tyrosine-protein kinase Lck (Homo sapiens) (UniProt P06239); experiment: Inhibition of human Lck at 1 uM assessed as residual enzyme activity
[22] = biological target: Proto-oncogene tyrosine-protein kinase Src (Homo sapiens) (UniProt P12931); experiment: Inhibition of human c-SRC at 1 uM assessed as residual enzyme activity
[23] = biological target: Ephrin type-B receptor 2 (Homo sapiens) (UniProt P29323); experiment: Inhibition of human EphB2 at 1 uM assessed as residual enzyme activity
[24] = biological target: RAC-alpha serine/threonine-protein kinase (Homo sapiens) (UniProt P31749); experiment: Inhibition of human PKBalpha at 1 uM assessed as residual enzyme activity
[25] = biological target: Aurora kinase A (Homo sapiens) (UniProt O14965); experiment: Inhibition of human Aurora A at 1 uM assessed as residual enzyme activity
[26] = biological target: T3, Cyclin-dependent kinase 2 (Homo sapiens, UniProt P24941); experiment: Inhibition of CDK2/cyclin A
[27] = biological target: Ribosomal protein S6 kinase beta-1 (Homo sapiens) (UniProt P23443); experiment: Inhibition of human p70S6K at 1 uM assessed as residual enzyme activity
[28] = biological target: RAC-gamma serine/threonine-protein kinase (Homo sapiens) (UniProt Q9Y243); experiment: Inhibition of human PKBgamma at 1 uM assessed as residual enzyme activity
[29] = biological target: Casein kinase II (Homo sapiens) (UniProt P67870+P68400+P19784); experiment: Inhibition of human CK2 at 1 uM assessed as residual enzyme activity; type: protein-complex assay
[30] = biological target: RAF proto-oncogene serine/threonine-protein kinase (Homo sapiens) (UniProt P04049); experiment: Inhibition of human c-RAF at 1 uM assessed as residual enzyme activity
[31] = biological target: Serine/threonine-protein kinase Chk1 (Homo sapiens) (UniProt O14757); experiment: Inhibition of human CHK1 at 1 uM assessed as residual enzyme activity
[32] = biological target: Tyrosine-protein kinase ABL1 (Mus musculus) (UniProt P00520); experiment: Inhibition of mouse ABL at 1 uM assessed as residual enzyme activity
[33] = biological target: Glycogen synthase kinase-3 beta (Homo sapiens) (UniProt P49841); experiment: Inhibition of human GSK3-beta at 1 uM assessed as residual enzyme activity
Glycogen synthase kinase-3 beta (Homo sapiens), sequence (P49841 whole entry, looked up): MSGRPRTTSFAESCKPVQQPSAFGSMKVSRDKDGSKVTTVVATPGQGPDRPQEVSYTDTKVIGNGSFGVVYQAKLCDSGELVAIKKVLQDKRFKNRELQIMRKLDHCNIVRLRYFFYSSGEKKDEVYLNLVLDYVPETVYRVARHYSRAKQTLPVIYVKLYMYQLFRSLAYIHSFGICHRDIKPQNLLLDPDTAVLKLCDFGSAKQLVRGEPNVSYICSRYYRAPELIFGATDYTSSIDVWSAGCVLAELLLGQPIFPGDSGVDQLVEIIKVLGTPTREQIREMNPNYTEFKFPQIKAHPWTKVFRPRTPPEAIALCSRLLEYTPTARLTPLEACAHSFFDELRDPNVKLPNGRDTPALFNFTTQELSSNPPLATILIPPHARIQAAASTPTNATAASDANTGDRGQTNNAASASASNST

[34] = biological target: T3, Cyclin-dependent kinase 2; experiment: Inhibition of human CDK2/cyclin E at 1 uM assessed as residual enzyme activity
[35] = biological target: Tyrosine-protein kinase ZAP-70 (Homo sapiens) (UniProt P43403); experiment: Inhibition of human ZAP-70 at 1 uM assessed as residual enzyme activity
Tyrosine-protein kinase ZAP-70 (Homo sapiens), sequence (P43403 whole entry): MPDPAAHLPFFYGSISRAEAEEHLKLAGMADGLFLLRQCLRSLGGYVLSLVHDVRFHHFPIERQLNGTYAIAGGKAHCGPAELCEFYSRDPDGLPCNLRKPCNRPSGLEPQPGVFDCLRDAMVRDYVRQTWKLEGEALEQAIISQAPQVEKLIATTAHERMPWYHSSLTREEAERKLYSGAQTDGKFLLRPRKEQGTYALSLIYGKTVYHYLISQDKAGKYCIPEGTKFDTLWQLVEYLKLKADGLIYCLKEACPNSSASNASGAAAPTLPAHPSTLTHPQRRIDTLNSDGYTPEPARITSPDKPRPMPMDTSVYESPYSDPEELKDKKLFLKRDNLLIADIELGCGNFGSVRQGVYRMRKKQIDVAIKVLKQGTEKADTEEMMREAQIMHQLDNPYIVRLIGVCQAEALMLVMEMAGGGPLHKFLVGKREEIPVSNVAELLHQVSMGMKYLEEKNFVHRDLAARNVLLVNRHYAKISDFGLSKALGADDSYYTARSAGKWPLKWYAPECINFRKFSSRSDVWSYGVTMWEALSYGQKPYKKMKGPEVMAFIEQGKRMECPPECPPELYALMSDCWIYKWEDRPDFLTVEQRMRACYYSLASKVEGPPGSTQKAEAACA

Homo sapiens = organism: Homo sapiens; experiment: Inhibition of human PKA at 1 uM assessed as residual enzyme activity

SMILES: O=C(Nc1ccc(F)cc1)c1ccc(Nc2nc(Nc3ccc(O)cc3)ncc2F)cc1
- IC50 (Aurora kinase A [1]): 25 nM

SMILES: COc1ccccc1NC(=O)c1ccc(Nc2nc(Nc3ccc(O)cc3)ncc2F)cc1
- IC50 (Aurora kinase A [1]): 78 nM

SMILES: Oc1ccc(Nc2ncc(Cl)c(Nc3ccc(O)cc3)n2)cc1
- IC50 (Aurora kinase A [1]): 8 nM

SMILES: O=C(O)c1ccc(Nc2ncc3c(n2)-c2ccc(Cl)cc2C(c2c(F)cccc2F)=NC3)cc1 [MLN-8054]
- IC50 (HT-29): 150 nM
- IC50 (HCT-116): 100 nM

SMILES: O=C(Nc1ccccc1O)c1ccc(Nc2nc(Nc3ccc(O)cc3)ncc2F)cc1
- IC50 (Aurora kinase A [1]): 28 nM

SMILES: Cc1cccc(Nc2ncc(F)c(Nc3cccc(C)c3)n2)c1
- IC50 (Aurora kinase A [1]): 680 nM

SMILES: O=C(Nc1ccccc1F)c1ccc(Nc2nc(Nc3ccc(O)cc3)ncc2F)cc1
- IC50 (Aurora kinase A [1]): 9 nM

SMILES: COc1ccccc1Nc1nc(Nc2ccc(O)cc2)ncc1F
- IC50 (Aurora kinase A [1]): 20 nM

SMILES: Cc1ccccc1Nc1nc(Nc2ccc(O)cc2)ncc1F
- IC50 (Aurora kinase A [1]): 67 nM

SMILES: COc1ccc(Nc2ncc(F)c(Nc3ccc(OC)cc3)n2)cc1
- IC50 (Aurora kinase A [1]): 130 nM

SMILES: Cc1cccc(NC(=O)c2ccc(Nc3nc(Nc4ccc(O)cc4)ncc3F)cc2)c1
- IC50 (Aurora kinase A [1]): 50 nM

SMILES: Cc1ccc(NC(=O)c2ccc(Nc3nc(Nc4ccc(O)cc4)ncc3F)cc2)cc1
- IC50 (Aurora kinase A [1]): 180 nM

Next, values leading:

- IC50 (Aurora kinase A [1]): 59 nM
SMILES: O=C(Nc1cccc(F)c1)c1ccc(Nc2nc(Nc3ccc(O)cc3)ncc2F)cc1

- IC50 (Aurora kinase A [1]): 640 nM
SMILES: CN(C)C(=O)c1ccc(Nc2nc(Nc3ccc(O)cc3)ncc2F)cc1

- IC50 (Aurora kinase A [1]): 14 nM
SMILES: O=C(Nc1ccc(Nc2nc(Nc3ccc(O)cc3)ncc2F)cc1)c1ccccc1F

- IC50 (HT-29): 27000 nM
- IC50 (Aurora kinase B [2]): > 25000 nM
- IC50 (Aurora kinase B [3]): 3800 nM
- IC50 (HCT-116): 2000 nM
- IC50 (Aurora kinase A [1]): 54 nM
- IC50 (Aurora kinase B [4]): > 30000 nM
SMILES: O=C(NC1CC1)c1ccc(Nc2nc(Nc3ccc(O)cc3)ncc2F)cc1

- IC50 (Aurora kinase A [1]): 11000 nM
SMILES: CCCc1cnc(Nc2ccc(O)cc2)nc1Nc1ccc(O)cc1

- IC50 (HT-29): 17000 nM
- Activity [5]: 6%
- IC50 (Aurora kinase B [2]): > 25000 nM
- Activity [6]: 103%
- Activity [7]: 57%
- IC50 (Aurora kinase A [8]): 5000 nM
- Activity [9]: 76%
- Activity [10]: 40%
- Activity [11]: 103%
- Activity [12]: 7%
- Activity [13]: 102%
- Activity [14]: 54%
- Activity [15]: 111%
- Activity [16]: 60%
- Activity [17]: 54%
- Activity [18]: 57%
- Activity [19]: 31%
- Activity [20]: 100%
- Activity [21]: 42%
- Activity [22]: 66%
- Activity [23]: 104%
- Activity [24]: 96%
- Activity [25]: 1%
- IC50 [26]: 3200 nM
- IC50 (Aurora kinase B [3]): 1900 nM
- Activity [27]: 25%
- IC50 (HCT-116): 870 nM
- IC50 (Aurora kinase A [1]): 10 nM
- Activity [28]: 91%
- Activity [29]: 88%
- Activity [30]: 64%
- Activity [31]: 82%
- IC50 (Aurora kinase B [4]): > 30000 nM
- Activity [32]: 76%
- Activity [33]: 90%
- Activity [34]: 44%
- Activity [35]: 100%
- Activity (Homo sapiens): 87%
SMILES: O=C(Nc1ccccc1Cl)c1ccc(Nc2nc(Nc3ccc(O)cc3)ncc2F)cc1

- IC50 (Aurora kinase A [1]): 18 nM
SMILES: O=C(Nc1ccc(Nc2nc(Nc3ccc(O)cc3)ncc2F)cc1)c1ccccc1

- IC50 (Aurora kinase A [1]): > 17000 nM
SMILES: Oc1ccc(Nc2cc(Cl)nc(Nc3ccc(O)cc3)n2)cc1

- IC50 (Aurora kinase A [1]): 78 nM
SMILES: COc1ccc(Nc2nc(Nc3ccc(O)cc3)ncc2F)cc1

- IC50 (Aurora kinase A [1]): 260 nM
SMILES: COc1cccc(Nc2nc(Nc3ccc(O)cc3)ncc2F)c1

- IC50 (Aurora kinase A [1]): 75 nM
SMILES: Cc1ccc(Nc2nc(Nc3ccc(O)cc3)ncc2F)cc1
